This passage reports inhibition, Activity and IC50 results from ChEMBL document CHEMBL2434840, “Discovery of 4-amino-2-(thio)phenol derivatives as novel protein kinase and angiogenesis inhibitors for the treatment of cancer: synthesis and biological evaluation. Part II” (Eur J Med Chem, 2013).

One may read the inhibition as the drop in the measured response relative to a control, in per cent. The IC50 is the point on the concentration scale where inhibition reaches its midpoint. A higher IC50 goes with lower potency.

Molecules are shown by their SMILES. Calls of active or inactive are those of the source. The calls are words filed in the database; no cut-off is given here.

Experiment [1] deals with Vascular endothelial growth factor receptor 2 (Homo sapiens) (UniProt P35968). Description: Inhibition of VEGFR2 (unknown origin) phosphorylation at 5 ug/mL by cell-based Western blotting analysis. For orientation: In western blotting, separated proteins are transferred to a membrane and probed.
Chain of Vascular endothelial growth factor receptor 2 (Homo sapiens) (P35968 whole entry): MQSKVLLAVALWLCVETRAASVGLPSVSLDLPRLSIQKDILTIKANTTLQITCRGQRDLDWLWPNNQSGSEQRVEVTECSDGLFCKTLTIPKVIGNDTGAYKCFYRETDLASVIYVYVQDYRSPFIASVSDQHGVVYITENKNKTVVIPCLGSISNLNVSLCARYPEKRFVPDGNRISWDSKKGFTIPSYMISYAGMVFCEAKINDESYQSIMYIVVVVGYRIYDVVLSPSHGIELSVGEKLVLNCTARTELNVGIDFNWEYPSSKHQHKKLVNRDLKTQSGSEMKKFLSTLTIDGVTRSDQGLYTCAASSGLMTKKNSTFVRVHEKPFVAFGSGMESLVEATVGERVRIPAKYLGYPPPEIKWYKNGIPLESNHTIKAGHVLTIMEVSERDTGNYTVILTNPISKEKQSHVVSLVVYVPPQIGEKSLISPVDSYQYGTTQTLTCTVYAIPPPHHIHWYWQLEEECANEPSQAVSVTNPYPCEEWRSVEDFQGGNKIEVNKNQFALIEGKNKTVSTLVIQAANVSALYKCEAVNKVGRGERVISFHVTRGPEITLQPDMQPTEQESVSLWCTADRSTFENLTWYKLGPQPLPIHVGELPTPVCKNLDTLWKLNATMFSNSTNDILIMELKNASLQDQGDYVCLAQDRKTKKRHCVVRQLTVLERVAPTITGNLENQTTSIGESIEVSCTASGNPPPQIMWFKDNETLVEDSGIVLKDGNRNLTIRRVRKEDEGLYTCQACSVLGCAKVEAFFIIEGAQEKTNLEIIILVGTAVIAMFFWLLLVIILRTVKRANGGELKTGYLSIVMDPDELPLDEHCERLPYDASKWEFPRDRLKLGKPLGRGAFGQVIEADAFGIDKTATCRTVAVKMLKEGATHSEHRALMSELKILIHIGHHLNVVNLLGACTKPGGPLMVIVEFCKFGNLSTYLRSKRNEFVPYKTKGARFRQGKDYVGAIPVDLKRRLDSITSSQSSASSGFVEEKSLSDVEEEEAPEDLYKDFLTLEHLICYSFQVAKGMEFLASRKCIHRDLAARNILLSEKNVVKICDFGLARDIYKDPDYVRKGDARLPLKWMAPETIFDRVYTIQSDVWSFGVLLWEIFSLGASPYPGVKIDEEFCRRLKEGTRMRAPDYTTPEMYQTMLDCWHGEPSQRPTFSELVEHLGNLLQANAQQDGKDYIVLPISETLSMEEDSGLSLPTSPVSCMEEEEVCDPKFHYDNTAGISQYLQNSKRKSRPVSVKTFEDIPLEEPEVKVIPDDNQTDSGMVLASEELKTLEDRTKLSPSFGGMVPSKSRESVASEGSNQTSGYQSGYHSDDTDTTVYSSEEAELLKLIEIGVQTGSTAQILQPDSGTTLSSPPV
Experiment [2] shares this target. Description: Inhibition of VEGFR2 (unknown origin) phosphorylation at 1 ug/mL by cell-based Western blotting analysis.
Experiment [3] has as its system Thoracic aorta. Description: Antiangiogenic activity in Sprague-Dawley rat thoracic aorta rings assessed as reduction of microvessel outgrowth at 1 uM treated every other day for 6 days by Matrigel assay. The experiment is classed as functional, tissue-based. In outline: (§1)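 Aortas were taken from male Sprague Dawley rats aged 8–10 weeks and cleaned of fibroadipose tissue. 1-mm rings were embedded between two 100 μL Matrigel layers and set 30 min at 37 °C, 5% CO2. Compound, pazopanib or 0.5% DMSO vehicle was added every other day for 6 days. Outgrowth was photographed on day 7 at ×200. Three independent experiments.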

In experiment [4] the test system is Thoracic aorta. Description: Antiangiogenic activity in Sprague-Dawley rat thoracic aorta rings assessed as reduction of microvessel outgrowth treated every other day for 6 days by Matrigel assay. The class given is functional, tissue-based. In outline: as §1
Experiment [5] relates to HUVEC. Description: Antiangiogenic activity in HUVEC assessed as inhibition of tube formation after 6 hrs by Matrigel assay. The experiment is classed as functional, cell-based. The settings on record: Homo sapiens. In outline: (§2)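 HUVECs seeded at 40,000 cells/well on Matrigel (gelled 30 min, 37 °C, 5% CO2) in M199 with 5% FBS plus compound or 0.5% DMSO vehicle; pazopanib positive control; 6 h at 37 °C, 5% CO2. Tube networks were scored by phase-contrast microscopy and photographed at ×100. Three independent experiments.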

Experiment [6] has as its target Tyrosine-protein kinase ABL1 (Homo sapiens, UniProt P00519). The experiment is described as follows: Inhibition of ABL (unknown origin) after 30 mins by fluorescence assay.
In experiment [7] the target is T1, RAC-alpha serine/threonine-protein kinase (Homo sapiens, UniProt P31749). The experiment is described as follows: Inhibition of AKT (unknown origin) after 30 mins by fluorescence assay.
T1 sequence (P31749 whole entry): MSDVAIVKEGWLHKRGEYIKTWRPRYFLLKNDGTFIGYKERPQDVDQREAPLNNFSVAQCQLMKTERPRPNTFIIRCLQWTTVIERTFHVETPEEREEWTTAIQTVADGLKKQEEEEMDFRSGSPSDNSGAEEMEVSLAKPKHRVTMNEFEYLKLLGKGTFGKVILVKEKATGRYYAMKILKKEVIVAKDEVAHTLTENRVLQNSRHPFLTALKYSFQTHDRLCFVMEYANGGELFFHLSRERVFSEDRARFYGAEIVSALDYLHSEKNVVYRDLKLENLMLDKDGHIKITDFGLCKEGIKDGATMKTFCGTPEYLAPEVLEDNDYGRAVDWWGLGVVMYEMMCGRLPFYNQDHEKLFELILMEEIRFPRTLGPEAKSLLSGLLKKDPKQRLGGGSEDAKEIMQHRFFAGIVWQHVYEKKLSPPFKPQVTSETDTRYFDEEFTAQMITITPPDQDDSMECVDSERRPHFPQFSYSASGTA
In experiment [8] the target is T1, RAC-alpha serine/threonine-protein kinase. The experiment is described as follows: Inhibition of AKT (unknown origin) at 10 uM after 30 mins by fluorescence assay relative to control. In outline: (§3)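 Enzyme plus compound (10 μM screen) or water in Hepes/Tris pH 7.4, EGTA/Tris, MgCl2, DTT and 0.008% Tween 20. Substrate and ATP started the reaction, 30 min at room temperature. EDTA stop, then europium-labelled anti-phospho-PT66 antibody for 60 min and TR-FRET read. Basal wells had no enzyme. Percent inhibition of control activity; staurosporine reference; duplicate.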

Experiment [9] addresses ALK tyrosine kinase receptor (Homo sapiens) (UniProt Q9UM73). Description: Inhibition of ALK (unknown origin) at 10 uM after 30 mins by fluorescence assay relative to control. In outline: as §3
Experiment [10] relates to Thoracic aorta. Description: Antiangiogenic activity in Sprague-Dawley rat thoracic aorta rings assessed as reduction of microvessel outgrowth at 10 uM treated every other day for 6 days by Matrigel assay. The class given is functional, tissue-based. In outline: as §1
Experiment [11] concerns HUVEC. The experiment is described as follows: Antiangiogenic activity in HUVEC assessed as inhibition of tube formation at 10 uM after 6 hrs by Matrigel assay. The class given is functional, cell-based. The settings on record: Homo sapiens. In outline: as §2
The subject of experiment [12] is Thoracic aorta. Description: Antiangiogenic activity in Sprague-Dawley rat thoracic aorta rings assessed as reduction of microvessel outgrowth at 0.1 uM treated every other day for 6 days by Matrigel assay. The experiment is classed as functional, tissue-based. In outline: as §1
The test system of experiment [13] is HUVEC. Description: Antiangiogenic activity in HUVEC assessed as inhibition of tube formation at 0.1 uM after 6 hrs by Matrigel assay. The experiment is classed as functional, cell-based. As to conditions: Homo sapiens. In outline:
as §2

Chain of ALK tyrosine kinase receptor (Homo sapiens) (Q9UM73 19-1620 limits assumed): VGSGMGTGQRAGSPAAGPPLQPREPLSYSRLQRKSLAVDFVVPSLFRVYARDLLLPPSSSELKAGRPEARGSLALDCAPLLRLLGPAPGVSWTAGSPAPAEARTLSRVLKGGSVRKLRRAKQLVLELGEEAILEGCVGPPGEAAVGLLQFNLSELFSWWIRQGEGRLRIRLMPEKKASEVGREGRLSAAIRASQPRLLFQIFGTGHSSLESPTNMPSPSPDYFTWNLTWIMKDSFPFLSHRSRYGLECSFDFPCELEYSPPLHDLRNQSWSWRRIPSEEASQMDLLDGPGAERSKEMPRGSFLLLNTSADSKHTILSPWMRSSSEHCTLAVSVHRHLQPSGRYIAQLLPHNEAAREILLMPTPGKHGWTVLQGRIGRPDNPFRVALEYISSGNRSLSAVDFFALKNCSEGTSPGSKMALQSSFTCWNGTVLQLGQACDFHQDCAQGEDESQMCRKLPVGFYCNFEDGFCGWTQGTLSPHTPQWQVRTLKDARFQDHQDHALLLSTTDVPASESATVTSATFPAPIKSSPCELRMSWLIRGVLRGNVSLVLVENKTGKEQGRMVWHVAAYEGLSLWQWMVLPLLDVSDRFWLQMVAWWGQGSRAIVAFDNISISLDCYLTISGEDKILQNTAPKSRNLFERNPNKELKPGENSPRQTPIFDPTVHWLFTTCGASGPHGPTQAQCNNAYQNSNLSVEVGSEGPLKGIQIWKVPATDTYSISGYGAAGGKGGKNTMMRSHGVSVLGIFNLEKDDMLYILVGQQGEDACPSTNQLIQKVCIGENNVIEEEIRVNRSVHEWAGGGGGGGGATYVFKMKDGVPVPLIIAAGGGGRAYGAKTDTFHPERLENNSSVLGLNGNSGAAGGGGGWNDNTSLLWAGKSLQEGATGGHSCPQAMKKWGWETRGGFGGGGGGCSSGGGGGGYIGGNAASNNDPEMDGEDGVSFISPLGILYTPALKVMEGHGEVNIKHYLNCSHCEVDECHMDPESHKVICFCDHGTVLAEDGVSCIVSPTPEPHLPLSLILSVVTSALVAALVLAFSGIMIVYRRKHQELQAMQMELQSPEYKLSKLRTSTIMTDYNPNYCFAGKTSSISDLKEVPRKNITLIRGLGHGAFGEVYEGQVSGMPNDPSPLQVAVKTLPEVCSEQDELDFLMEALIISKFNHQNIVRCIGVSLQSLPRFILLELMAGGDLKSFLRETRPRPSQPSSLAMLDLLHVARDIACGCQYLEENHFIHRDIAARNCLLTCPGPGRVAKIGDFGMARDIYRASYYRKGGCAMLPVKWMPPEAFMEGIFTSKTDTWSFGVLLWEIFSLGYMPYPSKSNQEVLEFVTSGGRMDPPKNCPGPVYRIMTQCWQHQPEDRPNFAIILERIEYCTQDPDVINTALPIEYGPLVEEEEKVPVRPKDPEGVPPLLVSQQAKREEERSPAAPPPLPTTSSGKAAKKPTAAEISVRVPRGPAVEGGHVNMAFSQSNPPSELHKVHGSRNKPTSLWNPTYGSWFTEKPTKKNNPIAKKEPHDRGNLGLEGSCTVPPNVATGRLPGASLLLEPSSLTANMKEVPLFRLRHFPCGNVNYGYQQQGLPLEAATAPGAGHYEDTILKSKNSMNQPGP
Chain of Tyrosine-protein kinase ABL1 (P00519 whole entry): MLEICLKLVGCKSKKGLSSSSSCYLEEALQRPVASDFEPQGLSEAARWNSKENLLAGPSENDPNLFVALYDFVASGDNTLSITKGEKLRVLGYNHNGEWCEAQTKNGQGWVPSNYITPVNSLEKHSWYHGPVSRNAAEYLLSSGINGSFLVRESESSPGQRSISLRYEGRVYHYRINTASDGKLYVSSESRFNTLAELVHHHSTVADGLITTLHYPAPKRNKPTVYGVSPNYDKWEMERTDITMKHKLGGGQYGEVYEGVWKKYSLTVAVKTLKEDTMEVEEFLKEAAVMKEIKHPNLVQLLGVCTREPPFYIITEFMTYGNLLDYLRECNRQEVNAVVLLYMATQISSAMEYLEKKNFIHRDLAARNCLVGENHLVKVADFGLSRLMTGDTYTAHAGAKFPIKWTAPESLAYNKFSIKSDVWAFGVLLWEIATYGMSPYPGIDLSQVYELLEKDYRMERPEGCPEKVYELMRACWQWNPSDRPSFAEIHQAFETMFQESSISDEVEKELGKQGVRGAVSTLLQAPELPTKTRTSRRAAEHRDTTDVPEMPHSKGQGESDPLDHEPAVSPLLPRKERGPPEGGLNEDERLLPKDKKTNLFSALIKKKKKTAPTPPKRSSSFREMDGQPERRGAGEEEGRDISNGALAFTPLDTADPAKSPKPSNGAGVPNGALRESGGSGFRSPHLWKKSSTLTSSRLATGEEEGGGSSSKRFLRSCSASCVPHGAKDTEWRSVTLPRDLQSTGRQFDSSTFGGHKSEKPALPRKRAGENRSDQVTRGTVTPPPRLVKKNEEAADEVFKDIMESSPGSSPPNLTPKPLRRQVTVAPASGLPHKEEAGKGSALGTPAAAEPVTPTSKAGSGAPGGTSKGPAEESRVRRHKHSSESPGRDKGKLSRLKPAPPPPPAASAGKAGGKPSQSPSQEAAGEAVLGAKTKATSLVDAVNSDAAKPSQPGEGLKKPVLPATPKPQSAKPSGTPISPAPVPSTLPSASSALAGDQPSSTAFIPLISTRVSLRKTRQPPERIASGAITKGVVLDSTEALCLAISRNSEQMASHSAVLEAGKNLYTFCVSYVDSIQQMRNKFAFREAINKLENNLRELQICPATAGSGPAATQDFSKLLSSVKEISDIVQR

Consider `O=[N+]([O-])c1ccc(S(=O)(=O)Nc2ccc(O)c(Sc3ncn[nH]3)c2)cc1`, for which the inhibition result (in [1]; in experiment [2]; in the experiment on Thoracic aorta [3]) was “Active” each time. In addition, the Activity result in the experiment with Thoracic aorta [4] is “Dose-dependent effect”. The inhibition entry in the experiment with HUVEC [5] is “Dose-dependent effect”; in [8], 100%; in [9], 49.4%. The IC50 in experiment [6] is 1500 nM; in experiment [7] it was 1260 nM.

Consider `CS(=O)(=O)Nc1ccc(O)c(Sc2ncn[nH]2)c1`, for which the inhibition in [8] stood at 14.3%; in experiment [9], 15.9%.

The molecule `Cn1nnnc1Sc1cc(NC(=O)c2ccc([N+](=O)[O-])cc2)ccc1O` came in with an inhibition in experiment [8] of 10.1%. The inhibition entry in experiment [9] is “inactive”.

`O=[N+]([O-])c1ccc(S(=O)(=O)Nc2ccc(O)c(Sc3ncnc4nc[nH]c34)c2)cc1`: in [8], the inhibition turned out to be 37.5%. Also, the inhibition result in experiment [9] is “inactive”.

With `O=C(Nc1ccc(O)c(Sc2ncnc3nc[nH]c23)c1)c1ccc([N+](=O)[O-])cc1`, in [1], the inhibition entry was “Active”. Moreover, the inhibition entry in the experiment on Thoracic aorta [10] and in the experiment on HUVEC [11] was “inactive” each time. In addition, the figures for the inhibition in experiment [8] and in experiment [9] were 64.6% and 21.9%, respectively.

Turning to `O=S(=O)(Nc1ccc(O)c(Sc2ncn[nH]2)c1)c1cccc2ccccc12`, the inhibition in experiment [8] worked out at 20.4%; in experiment [9] it was 10%.

As to `O=S(=O)(Nc1ccc(O)c(Sc2ncn[nH]2)c1)c1c(Cl)cccc1Cl`, the inhibition in experiment [8] amounted to 48.4%; in experiment [9] it was 10.3%.

Turning to `O=C(Nc1ccc(O)c(Sc2nncs2)c1)c1ccc([N+](=O)[O-])cc1`, the inhibition result in [8] and in experiment [9] was “inactive” each time.

For the molecule `Cc1cc(C)c(S(=O)(=O)Nc2ccc(O)c(Sc3nc[nH]n3)c2)c(C)c1`, the inhibition came to 19.7% in experiment [8] and 18% in [9].

With `CN[C@@H]1C[C@H]2O[C@@](C)([C@@H]1OC)n1c3ccccc3c3c4c(c5c6ccccc6n2c5c31)C(=O)NC4`, the inhibition in experiment [8] came out at 96.5%.

For the molecule `Cc1nnc(Sc2cc(NC(=O)c3ccc([N+](=O)[O-])cc3)ccc2O)s1`, the inhibition in experiment [8] stood at 12.3%; in [9] it was 14%.

On to `Cc1ccc(S(=O)(=O)Nc2ccc(O)c(Sc3nc[nH]n3)c2)cc1`, for which the inhibition in [8] worked out at 29.8%; in experiment [9], 15.3%.

`CC(C)c1cc(C(C)C)c(S(=O)(=O)Nc2ccc(O)c(Sc3ncn[nH]3)c2)c(C(C)C)c1`: the inhibition in [8] came to 14.5%; in experiment [9], 17.1%.

Take `O=S(=O)(Nc1ccc(O)c(Sc2ncn[nH]2)c1)c1ccc2ccccc2c1`: the inhibition result in experiment [8] and in [9] was “inactive” each time.

Consider `Cc1nnc(Sc2cc(NS(=O)(=O)c3ccc([N+](=O)[O-])cc3)ccc2O)s1`, for which the inhibition in experiment [8] is 14.2%; in experiment [9] it was 21.8%.

Regarding `Cc1ccc(Nc2nccc(N(C)c3ccc4c(C)n(C)nc4c3)n2)cc1S(N)(=O)=O`, the inhibition result (in experiment [1]; in experiment [2]; in the experiment with Thoracic aorta [12]; in the experiment on HUVEC [13]) was “Active” throughout.

With `O=S(=O)(Nc1ccc(O)c(Sc2ncn[nH]2)c1)c1ccc(Cl)cc1`, the inhibition result (in [1]; in experiment [2]; in the experiment with Thoracic aorta [10]; in the experiment with HUVEC [11]; in [9]) was “inactive” each time. In [8], the inhibition worked out at 56.4%.

Molecule `Cn1nnnc1Sc1cc(NS(=O)(=O)c2ccc([N+](=O)[O-])cc2)ccc1O` showed an inhibition in experiment [8] of 11.5%. Besides, the inhibition entry in [9] was “inactive”.

Turning to `O=[N+]([O-])c1ccc(S(=O)(=O)Nc2ccc(O)c(Sc3nncs3)c2)cc1`, the inhibition in experiment [8] was determined as 14.9%; in experiment [9] it was 11.4%.

In the case of `COc1ccc(S(=O)(=O)Nc2ccc(O)c(Sc3nc[nH]n3)c2)cc1`, the inhibition in experiment [8] is 12.1%; in experiment [9] it was 29.5%.

`O=C(Nc1ccc(O)c(Sc2ncn[nH]2)c1)c1ccc([N+](=O)[O-])cc1` registered an inhibition in experiment [8] of 50.7%. In addition, in experiment [9], the inhibition result is “inactive”.
